Here are results for seven compounds from ChEMBL document CHEMBL3286351, “Antibacterial evaluation of structurally amphipathic, membrane active small cationic peptidomimetics: synthesized by incorporating 3-amino benzoic acid as peptidomimetic element” (Eur J Med Chem, 2014).

The subject of series [1] is Staphylococcus epidermidis. The experiment in a line: Antibacterial activity against methicillin-resistant Staphylococcus epidermidis ATCC 51625 assessed as growth inhibition after 18 hrs by CLSI microdilution broth assay. The class given is functional. The following applies: ATCC 51625, 18 h. The method, boiled down:
(§1)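 Modified CLSI broth microdilution in Mueller-Hinton broth. Wells held 90 µL of about 2 × 10^5 CFU/mL inoculum plus 10 µL of serially diluted peptidomimetic, range 0.7-100 µg/mL. Plates were incubated overnight with agitation at 37 °C and absorbance read at 600 nm after 18 h. Controls: inoculum without compound, and uninoculated broth. Run in triplicate.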

Series [2] is described as follows: Induction of hemolysis in human RBC assessed as hemoglobin release after 1 hr by microtiter plate reader analysis. The format is cell-based, Erythrocyte. The following applies: for HC10: erythrocyte, 1 h; for HC50 at 1 h: red blood cells. The method, boiled down: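 Freshly isolated human RBCs washed three times in PBS (35 mM phosphate, 150 mM NaCl, pH 7.2) and used as a 4% (v/v) suspension. Mixed 1:1 with twofold serial dilutions of compound, incubated 1 h at 37 °C without agitation, then centrifuged. Supernatant A540 read. PBS defined 0% and 1% Triton X-100 defined 100% lysis; HC50 and HC10 derived.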

The nature of series [3]: Retention time of the compound by HPLC analysis. The format is physicochemical. The gist of the method: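 Analytical RP-HPLC on a C18 column (5 µm, 4.6 × 250 mm) at room temperature. Run a linear gradient of 0.5-60% acetonitrile containing 0.05% TFA against water containing 0.05% TFA at 0.5 mL/min.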
The test system of series [4] is Escherichia coli. The experiment in a line: Antibacterial activity against Escherichia coli MTCC 723 assessed as growth inhibition after 18 hrs by CLSI microdilution broth assay. The following applies: MTCC 723, 18 h. The class given is functional. On the technique in general: In broth dilution the organism is exposed to a series of concentrations in liquid medium.

For series [5], the system named is Pseudomonas aeruginosa. As to the kind of experiment: Antibacterial activity against Pseudomonas aeruginosa MTCC 2295 assessed as growth inhibition after 18 hrs by CLSI microdilution broth assay. The class given is functional. The following applies: MTCC 2295, 18 h.
In series [6] the test system is Staphylococcus aureus. As to the kind of experiment: Antibacterial activity against Staphylococcus aureus MTCC 3160 assessed as growth inhibition after 18 hrs by CLSI microdilution broth assay. The class given is functional. The following applies: MTCC 3160, 18 h.
The subject of series [7] is Bacillus subtilis. The experiment in a line: Antibacterial activity against Bacillus subtilis MTCC 2763 assessed as growth inhibition after 18 hrs by CLSI microdilution broth assay. The format is functional. The following applies: MTCC 2763, 18 h.
For series [8], the system named is Staphylococcus aureus. The experiment in a line: Antibacterial activity against methicillin-resistant Staphylococcus aureus ATCC BAA-1720 assessed as growth inhibition after 18 hrs by CLSI microdilution broth assay. The class given is functional. The settings on record: ATCC BAA-1720, 18 h. The method, boiled down:
as §1

A short description of series [9]: Selectivity ratio of HC50 for hemolysis in human RBC to MIC for Staphylococcus aureus.

Broadly, the MIC is the least concentration at which growth counts as inhibited. What is called HC50 is the concentration giving 50% haemolysis.

≈ marks a conversion by molar mass, not a printed value. Where a SMILES comes first, the peptide text is derived from it. [ ]: non-standard residue; d: D form. 3Abz = Nc1cccc(C(=O)O)c1; Orn = NCCC[CH](N)C(=O)O

Regarding `N=C(N)NCCCC(NC(=O)c1cccc(NC(=O)C(N)Cc2c[nH]c3ccccc23)c1)C(N)=O` (centres undefined), the MIC in series [1], in series [4], in series [5], in series [6], in series [7] and in [8] was greater than 200 µg/mL throughout. The HC10 in series [2] was found to be 400 µg/mL. The HC50 at 1 h in series [2] was greater than 500 µg/mL. In series [3], this compound gave a Retention_time of 26.553 min.

For `N=C(N)NCCCC(NC(=O)C(Cc1ccccc1)NC(=O)c1cccc(NC(=O)C(Cc2ccccc2)NC(=O)C(CCCNC(=N)N)NC(=O)C(N)Cc2ccccc2)c1)C(N)=O` (centres undefined) (H-FRF[3Abz]FR-NH2; configuration not given here), the MIC in [1] was 120 µg/mL (≈ 135 µM); in series [4], greater than 200 µg/mL; in [5], greater than 200 µg/mL; in series [6], 120 µg/mL (≈ 135 µM); in series [7], 150 µg/mL (≈ 169 µM); in series [8], 125 µg/mL (≈ 140 µM). Further, in [2], the HC10 was 125 µg/mL. In addition, the HC50 at 1 h in series [2] came out at 310 µg/mL. The Selectivity ratio in series [9] turned out to be 2.58. This compound also had a Retention_time in [3] of 26.225 min.

Take `NCCCC(NC(=O)C(Cc1ccccc1)NC(=O)c1cccc(NC(=O)C(Cc2ccccc2)NC(=O)C(CCCN)NC(=O)C(N)Cc2ccccc2)c1)C(N)=O` (centres undefined) (H-F[Orn]F[3Abz]F[Orn]-NH2; configuration not given here): the MIC in [1] is greater than 200 µg/mL; in series [4] it was greater than 200 µg/mL; in [5], greater than 200 µg/mL; in series [6], 150 µg/mL (≈ 186 µM); in series [7], greater than 200 µg/mL; in series [8] it was greater than 200 µg/mL. Besides, the HC10 in series [2] came to 180 µg/mL. In addition, the HC50 at 1 h in series [2] was determined as 400 µg/mL. The Selectivity ratio in series [9] worked out at 2.66. In [3], this compound returned a Retention_time of 25.038 min.

For `N=C(N)NCCCC(N)C(=O)NC(CCCNC(=N)N)C(=O)NC(Cc1ccccc1)C(=O)Nc1cccc(C(=O)NC(Cc2ccccc2)C(=O)NC(CCCNC(=N)N)C(N)=O)c1` (centres undefined) (H-RRF[3Abz]FR-NH2; configuration not given here), the minimal inhibitory concentration (MIC) in series [1] is 170 µg/mL (≈ 189 µM); in [4], greater than 200 µg/mL; in series [5] it was greater than 200 µg/mL; in series [6], 150 µg/mL (≈ 167 µM); in series [7], 200 µg/mL (≈ 222 µM); in series [8], 150 µg/mL (≈ 167 µM). In addition, the HC10 in [2] amounted to 130 µg/mL. The HC50 at 1 h in series [2] was found to be 375 µg/mL. In addition, in series [9], the Selectivity ratio worked out at 2.5. Further, the Retention_time in series [3] was 24.871 min.

`N=C(N)NCCCC(N)C(=O)NC(CCCNC(=N)N)C(=O)NC(Cc1c[nH]c2ccccc12)C(=O)NC(Cc1c[nH]c2ccccc12)C(=O)NC(CCCNC(=N)N)C(N)=O` (centres undefined) (H-RRWWR-NH2; configuration not given here): the minimum inhibitory concentration (MIC) in series [1] is 20 µg/mL (≈ 23.3 µM); in [4], 75 µg/mL (≈ 87.4 µM); in [5] it was 100 µg/mL (≈ 117 µM); in series [6] it was 25 µg/mL (≈ 29.1 µM); in series [7] it was 70 µg/mL (≈ 81.6 µM); in [8], 25 µg/mL (≈ 29.1 µM). Besides, the HC10 in [2] stood at 90 µg/mL. The HC50 at 1 h in [2] was determined as 240 µg/mL. Moreover, the Selectivity ratio in series [9] came to 9.6. The compound further registered a Retention_time in series [3] of 29.606 min.

With `NCCCC(N)C(=O)NC(CCCN)C(=O)NC(Cc1ccccc1)C(=O)Nc1cccc(C(=O)NC(Cc2ccccc2)C(=O)NC(CCCN)C(N)=O)c1` (centres undefined) (H-[Orn][Orn]F[3Abz]F[Orn]-NH2; configuration not given here), the MIC in series [1], in series [4], in series [5], in [6], in [7] and in [8] was greater than 200 µg/mL in each case. Further, in series [2], the HC10 was 210 µg/mL. Besides, the HC50 at 1 h in series [2] was determined as 490 µg/mL. Moreover, in series [3], the Retention_time is listed as 23.313 min.

`CN[C@H](CC(C)C)C(=O)N[C@H]1C(=O)N[C@@H](CC(N)=O)C(=O)N[C@H]2C(=O)N[C@H]3C(=O)N[C@H](C(=O)N[C@H](C(=O)O)c4cc(O)cc(O)c4-c4cc3ccc4O)[C@H](O)c3ccc(c(Cl)c3)Oc3cc2cc(c3O[C@@H]2O[C@H](CO)[C@@H](O)[C@H](O)[C@H]2O[C@H]2C[C@](C)(N)[C@H](O)[C@H](C)O2)Oc2ccc(cc2Cl)[C@H]1O` [VANCOMYCIN]: the MIC in series [8] is 1.5 µg/mL (≈ 1.04 µM).
